This passage reports GI50 results from ChEMBL document CHEMBL3808357, “Discovery of N-(3-((1-Isonicotinoylpiperidin-4-yl)oxy)-4-methylphenyl)-3-(trifluoromethyl)benzamide (CHMFL-KIT-110) as a Selective, Potent, and Orally Available Type II c-KIT Kinase Inhibitor for Gastrointestinal Stromal Tumors (GISTs)” (J Med Chem, 2016).

SMILES strings stand for the structures.

A short description of data set [1]: Antiproliferative activity against mouse BAF3 cells. The data set is classed as cell-based.
The target of data set [2] is Mast/stem cell growth factor receptor Kit (Homo sapiens) (UniProt P10721). As to the kind of experiment: Inhibition of Tel-fused cKIT (unknown origin) transfected in mouse BAF3 cells assessed as decrease in cell proliferation after 72 hrs by celltiter-glo/CCK8 assay. The data set is classed as cell-based. The procedure, abridged: (§1)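 Cells were seeded at 1 to 3 × 10⁴ cells/mL with serial compound concentrations and incubated 72 h at 37 °C, 5% CO₂. Viability was read by CellTiter-Glo luminescence or CCK-8 absorbance (450/655 nm). GI50 values are from triplicate testing. GIST-T1 and CHO were grown in DMEM/10% FBS; GIST-882, GIST-48B and MV4-11 in IMDM/10% FBS; other lines in RPMI 1640/10% FBS.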
For orientation: ATP-based viability assays read luminescence as a measure of living cells.

Data set [3] has as its system Mast/stem cell growth factor receptor Kit (Homo sapiens), P10721 [V559D]. As to the kind of experiment: Inhibition of Tel-fused cKIT V559D mutant (unknown origin) transfected in mouse BAF3 cells assessed as decrease in cell proliferation after 72 hrs by celltiter-glo/CCK8 assay. It is filed as cell-based. The gist of the method:
(§2)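 Stable BaF3 lines made by retroviral transduction with mutagenized TEL-KIT MSCV vectors, puromycin selection 48 h, then gradual IL-3 withdrawal until IL-3-independent; grown in RPMI 1640 with 10% FBS. Cells at 1 to 3 × 10⁴ cells/mL exposed to a concentration series for 72 h; viability read by CellTiter-Glo luminescence or CCK-8 absorbance (450/655 nm); GI50 from triplicate testing.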

For data set [4], the system named is Mast/stem cell growth factor receptor Kit (Homo sapiens), P10721 [T670I]. The experiment in a line: Inhibition of Tel-fused cKIT T670I mutant (unknown origin) transfected in mouse BAF3 cells assessed as decrease in cell proliferation after 72 hrs by celltiter-glo/CCK8 assay. It is filed as cell-based. The procedure, abridged:
as §2

In data set [5] the test system is Mast/stem cell growth factor receptor Kit (Homo sapiens), P10721 [V654A]. As to the kind of experiment: Inhibition of Tel-fused cKIT V654A mutant (unknown origin) transfected in mouse BAF3 cells assessed as decrease in cell proliferation after 72 hrs by celltiter-glo/CCK8 assay. It is filed as cell-based. The gist of the method:
as §2

Data set [6] concerns Mast/stem cell growth factor receptor Kit (Homo sapiens), P10721 [V559D,T670I]. The experiment in a line: Inhibition of Tel-fused cKIT T670I/V559D double mutant (unknown origin) transfected in mouse BAF3 cells assessed as decrease in cell proliferation after 72 hrs by celltiter-glo/CCK8 assay. The data set is classed as cell-based. The gist of the method: as §2
In data set [7] the test system is Mast/stem cell growth factor receptor Kit (Homo sapiens), P10721 [D816V]. The experiment in a line: Inhibition of Tel-fused cKIT D816V mutant (unknown origin) transfected in mouse BAF3 cells assessed as decrease in cell proliferation after 72 hrs by celltiter-glo/CCK8 assay. The data set is classed as cell-based. The gist of the method:
as §2

The nature of data set [8]: Antiproliferative activity against cKIT dependent human GISTT1 cells assessed as reduction in cell viability after 72 hrs by celltiter-glo/CCK8 assay. To be noted: GISTT1, 72 h. The data set is classed as functional. The procedure, abridged: as §1
The test system of the next data set is MV4-11. The experiment in a line: Antiproliferative activity against FLT3-ITD dependent human MV4-11 cells assessed as reduction in cell viability after 72 hrs by celltiter-glo/CCK8 assay. The data set is classed as functional. To be noted: MV4-11, 72 h. The gist of the method:
as §1

Data set [9] can be described thus: Antiproliferative activity against cKIT dependent human GIST882 cells assessed as reduction in cell viability after 72 hrs by celltiter-glo/CCK8 assay. To be noted: GIST882, 72 h. The data set is classed as functional. The procedure, abridged: as §1
Data set [10] can be described thus: Antiproliferative activity against human GIST48B cells assessed as reduction in cell viability after 72 hrs by celltiter-glo/CCK8 assay. It is filed as functional. The procedure, abridged:
as §1

Another data set has as its system K562. As to the kind of experiment: Antiproliferative activity against BCR-ABL dependent human K562 cells assessed as reduction in cell viability after 72 hrs by celltiter-glo/CCK8 assay. The settings on record: K562, 72 h. The data set is classed as functional. The procedure, abridged:
as §1

A short description of data set [11]: Antiproliferative activity against human BCR-ABL dependent MEG01 cells assessed as reduction in cell viability after 72 hrs by celltiter-glo/CCK8 assay. It is filed as functional. To be noted: MEG-01, 72 h.
A short description of data set [12]: Antiproliferative activity against BCR-ABL dependent human KU812 cells assessed as reduction in cell viability after 72 hrs by celltiter-glo/CCK8 assay. The data set is classed as functional. The settings on record: KU812, 72 h. The procedure, abridged:
as §1

Data set [13] is described as follows: Antiproliferative activity against human U937 cells assessed as reduction in cell viability after 72 hrs by celltiter-glo/CCK8 assay. It is filed as functional. To be noted: U-937, 72 h. The gist of the method:
as §1

Data set [14] can be described thus: Antiproliferative activity against FLT3-ITD dependent human MOLM14 cells assessed as reduction in cell viability after 72 hrs by celltiter-glo/CCK8 assay. To be noted: MOLM-14, 72 h. The data set is classed as functional. The procedure, abridged:
as §1

Data set [15] can be described thus: Antiproliferative activity against human HL60 cells assessed as reduction in cell viability after 72 hrs by celltiter-glo/CCK8 assay. The data set is classed as functional. The settings on record: HL-60, 72 h. The gist of the method: as §1
A short description of data set [16]: Antiproliferative activity against human Rec1 cells assessed as reduction in cell viability after 72 hrs by celltiter-glo/CCK8 assay. The data set is classed as functional. To be noted: Rec1, 72 h. The procedure, abridged:
as §1

Data set [17] can be described thus: Antiproliferative activity against CHL cells assessed as reduction in cell viability after 72 hrs by celltiter-glo/CCK8 assay. The data set is classed as cell-based, Cricetulus griseus. To be noted: chinese hamster. The gist of the method:
as §1

The nature of data set [18]: Antiproliferative activity against CHO cells assessed as reduction in cell viability after 72 hrs by celltiter-glo/CCK8 assay. The data set is classed as cell-based, Cricetulus griseus. The settings on record: chinese hamster. The gist of the method:
as §1

Chain of Mast/stem cell growth factor receptor Kit (Homo sapiens), P10721 [V559D] (P10721 whole entry V559D, the tested form may be a part): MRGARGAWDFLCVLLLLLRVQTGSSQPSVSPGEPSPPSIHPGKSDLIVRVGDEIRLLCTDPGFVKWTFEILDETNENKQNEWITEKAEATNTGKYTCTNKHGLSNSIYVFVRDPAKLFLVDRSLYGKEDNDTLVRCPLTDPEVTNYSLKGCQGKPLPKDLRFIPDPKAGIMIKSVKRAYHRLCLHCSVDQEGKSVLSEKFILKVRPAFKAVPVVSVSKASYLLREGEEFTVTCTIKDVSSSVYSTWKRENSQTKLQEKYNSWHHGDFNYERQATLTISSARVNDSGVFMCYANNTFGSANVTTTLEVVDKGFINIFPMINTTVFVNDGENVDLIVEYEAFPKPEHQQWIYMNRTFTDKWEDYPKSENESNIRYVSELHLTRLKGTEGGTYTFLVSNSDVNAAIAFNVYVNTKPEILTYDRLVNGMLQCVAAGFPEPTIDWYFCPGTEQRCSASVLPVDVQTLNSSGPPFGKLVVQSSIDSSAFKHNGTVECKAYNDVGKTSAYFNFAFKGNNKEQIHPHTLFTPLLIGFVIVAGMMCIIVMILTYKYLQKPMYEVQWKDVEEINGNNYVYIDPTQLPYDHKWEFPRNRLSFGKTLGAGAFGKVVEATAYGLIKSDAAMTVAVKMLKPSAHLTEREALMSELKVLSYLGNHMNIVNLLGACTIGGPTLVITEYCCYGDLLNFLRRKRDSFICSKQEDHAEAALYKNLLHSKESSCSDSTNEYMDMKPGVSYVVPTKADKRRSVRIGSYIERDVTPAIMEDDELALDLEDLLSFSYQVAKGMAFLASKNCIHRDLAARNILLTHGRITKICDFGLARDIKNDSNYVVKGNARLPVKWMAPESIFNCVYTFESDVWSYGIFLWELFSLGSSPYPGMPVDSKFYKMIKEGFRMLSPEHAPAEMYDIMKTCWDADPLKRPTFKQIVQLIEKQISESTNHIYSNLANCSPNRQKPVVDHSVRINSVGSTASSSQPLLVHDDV
Chain of Mast/stem cell growth factor receptor Kit (Homo sapiens), P10721 [T670I] (P10721 whole entry T670I, the tested form may be a part): as the sequence (P10721 whole entry V559D, the tested form may be a part) above, with D559V, T670I counted along it
Chain of Mast/stem cell growth factor receptor Kit (Homo sapiens), P10721 [V654A] (P10721 whole entry V654A, the tested form may be a part): as the sequence (P10721 whole entry V559D, the tested form may be a part) above, with D559V, V654A counted along it
Chain of Mast/stem cell growth factor receptor Kit (Homo sapiens) (P10721 whole entry, the tested form may be a part): as the sequence (P10721 whole entry V559D, the tested form may be a part) above, with D559V counted along it
Chain of Mast/stem cell growth factor receptor Kit (Homo sapiens), P10721 [D816V] (P10721 whole entry D816V, the tested form may be a part): as the sequence (P10721 whole entry V559D, the tested form may be a part) above, with D559V, D816V counted along it
Chain of Mast/stem cell growth factor receptor Kit (Homo sapiens), P10721 [V559D,T670I] (P10721 whole entry V559D/T670I, the tested form may be a part): as the sequence (P10721 whole entry V559D, the tested form may be a part) above, with T670I counted along it

Take `CCN(CC)CCNC(=O)c1c(C)[nH]c(/C=C2\C(=O)Nc3ccc(F)cc32)c1C` [SUNITINIB]: the GI50 (in general, the concentration at which growth is held to half of that of the control) in data set [1] is 2780 nM; in data set [2], 78 nM; in [3] it was 9 nM; in [4], 2 nM; in data set [5], 20 nM; in data set [6], 53 nM. For the same compound, the GI50 in [7] was found to be 1380 nM; in [8] it was 41 nM; with MV4-11 it was 1 nM; in data set [9], 110 nM; in data set [10] it was 2010 nM; in the data set on K562, 1000 nM. Besides, the GI50 in data set [11] is 1200 nM; in data set [12] it was 1100 nM; in data set [13] it was 1700 nM; in data set [14], 5 nM; in data set [15], 1 nM; in data set [16], 870 nM. In addition, the GI50 at 72 h in data set [17] came out at 2480 nM; in [18], 2030 nM.
